Measured values as given in ChEMBL document CHEMBL2417474, “Synthesis, antiproliferative and anti-inflammatory activities of some novel 6-aryl-2-(p-(methanesulfonyl)phenyl)-4,5-dihydropyridazi-3(2H)-ones” (Eur J Med Chem, 2013).

Assays:
Assay type in all cases: functional
[1] = test system: RPMI-8226; test: Growth inhibition of human RPMI8226 cells after 48 hrs by sulforhodamine B assay; settings: RPMI-8226, 48 h
Procedure, shortened: (§1)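 NCI 60-cell-line panel. Cells were grown in medium with 5% fetal calf serum and 2 mM L-glutamine, then preincubated 24 h in plates. Compounds were added from DMSO at five 10-fold concentrations from 100 to 0.01 µM and left on cells continuously for 48 h. Cell growth was read by sulforhodamine B protein stain. GI50 is the concentration that halves net protein increase relative to control cells.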

[2] = test system: OVCAR-3; test: Growth inhibition of human OVCAR3 cells after 48 hrs by sulforhodamine B assay; settings: OVCAR-3, 48 h; procedure, shortened: as §1
[3] = test system: LOX IMVI; test: Growth inhibition of human LOXIMVI cells after 48 hrs by sulforhodamine B assay
Procedure, shortened: (§2)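 NCI 60-cell-line panel grown in RPMI-type medium with 5% fetal calf serum and 2 mM L-glutamine. Cells preincubated 24 h, then exposed continuously for 48 h to compound in DMSO at 10^-4 to 10^-8 M (five 10-fold levels). Growth read by SRB protein stain. GI50 is the concentration giving a 50% reduction in net protein increase relative to control cells.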

[4] = Growth inhibition of human Hs 578T cells assessed as cell growth at 10 uM after 48 hrs by sulforhodamine B assay; settings: read-out: Activity
[5] = test system: K562; test: Growth inhibition of human K562 cells after 48 hrs by sulforhodamine B assay; settings: K562, 48 h; procedure, shortened: as §2
[6] = test system: SNB-19; test: Growth inhibition of human SNB19 cells after 48 hrs by sulforhodamine B assay; settings: SNB-19, 48 h; procedure, shortened: as §1
[7] = Growth inhibition of human EKVX cells after 48 hrs by sulforhodamine B assay; procedure, shortened: as §2
[8] = test system: PC-3; test: Growth inhibition of human PC3 cells assessed as cell growth at 10 uM after 48 hrs by sulforhodamine B assay; settings: PC-3, 48 h, read-out: Activity
[9] = test system: M14; test: Growth inhibition of human M14 cells assessed as cell growth at 10 uM after 48 hrs by sulforhodamine B assay; settings: M14, 48 h, read-out: Activity
[10] = test system: RXF 393; test: Growth inhibition of human RXF393 cells after 48 hrs by sulforhodamine B assay; settings: RXF 393, 48 h; procedure, shortened: as §1
[11] = test system: SK-OV-3; test: Growth inhibition of human SKOV3 cells assessed as cell growth at 10 uM after 48 hrs by sulforhodamine B assay; settings: SK-OV-3, 48 h, read-out: Activity
[12] = test system: A549; test: Growth inhibition of human A549/ATCC cells assessed as cell growth at 10 uM after 48 hrs by sulforhodamine B assay; settings: A549, 48 h, read-out: Activity
[13] = test system: SF-268; test: Growth inhibition of human SF268 cells after 48 hrs by sulforhodamine B assay; settings: SF-268, 48 h; procedure, shortened: as §1
[14] = test system: SK-MEL-5; test: Growth inhibition of human SK-MEL-5 cells assessed as cell growth at 10 uM after 48 hrs by sulforhodamine B assay; settings: SK-MEL-5, 48 h, read-out: Activity
[15] = test system: SK-MEL-28; test: Growth inhibition of human SK-MEL-28 cells assessed as cell growth at 10 uM after 48 hrs by sulforhodamine B assay; settings: SK-MEL-28, 48 h, read-out: Activity
[16] = test system: UACC-257; test: Growth inhibition of human UACC257 cells assessed as cell growth at 10 uM after 48 hrs by sulforhodamine B assay; settings: UACC-257, 48 h, read-out: Activity
Procedure, shortened: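 Single-dose NCI screen. Tumor lines were cultured in medium with 5% fetal calf serum and 2 mM L-glutamine, preincubated 24 h, then given compound in DMSO. After 48 h continuous exposure, cell growth was estimated by sulforhodamine B protein assay.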

[17] = test system: SN12C; test: Growth inhibition of human SN12C cells assessed as cell growth at 10 uM after 48 hrs by sulforhodamine B assay; settings: read-out: Activity
[18] = test system: COLO 205; test: Growth inhibition of human COLO205 cells after 48 hrs by sulforhodamine B assay; settings: COLO 205, 48 h; procedure, shortened: as §2
[19] = test system: MCF7; test: Growth inhibition of human MCF7 cells assessed as cell growth at 10 uM after 48 hrs by sulforhodamine B assay; settings: MCF7, 48 h, read-out: Activity
[20] = test system: COLO 205; test: Growth inhibition of human COLO205 cells assessed as cell growth at 10 uM after 48 hrs by sulforhodamine B assay; settings: COLO 205, 48 h, read-out: Activity
[21] = test system: Rattus norvegicus; test: Antiinflammatory activity in Wistar rat assessed as inhibition of carrageenan-induced paw edema at 0.05 mmol/kg, po administered 30 mins prior challenge measured after 3 hrs
Procedure, shortened: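 Wistar rats of either sex, 150–175 g, fasted 16 h, 6 per group. Dosed orally at 0.05 mmol/kg, suspended in 1% CMC in water (10 ml/kg). 30 min later, 0.1 ml of 1% carrageenan in saline injected subplantar into the left hind paw. Paw volume read by plethysmometer at 0, 3 and 5 h. % inhibition = (1 − Vt/Vc) × 100 against the vehicle group.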

[22] = test system: HL-60(TB); test: Growth inhibition of human HL-60(TB) cells assessed as cell growth at 10 uM after 48 hrs by sulforhodamine B assay; settings: HL-60, 48 h, read-out: Activity
[23] = test system: NCI-H460; test: Growth inhibition of human NCI-H460 cells after 48 hrs by sulforhodamine B assay; settings: NCI-H460, 48 h; procedure, shortened: as §1
[24] = test system: OVCAR-8; test: Growth inhibition of human OVCAR8 cells after 48 hrs by sulforhodamine B assay; settings: OVCAR-8, 48 h; procedure, shortened: as §1
[25] = test system: A549; test: Growth inhibition of human A549/ATCC cells after 48 hrs by sulforhodamine B assay; settings: A549, 48 h; procedure, shortened: as §2
[26] = test system: NCI-H522; test: Growth inhibition of human NCI-H522 cells assessed as cell growth at 10 uM after 48 hrs by sulforhodamine B assay; settings: NCI-H522, 48 h, read-out: Activity
[27] = test system: HOP-92; test: Growth inhibition of human HOP92 cells after 48 hrs by sulforhodamine B assay; settings: HOP-92, 48 h; procedure, shortened: as §2
[28] = test system: A498; test: Growth inhibition of human A498 cells after 48 hrs by sulforhodamine B assay; settings: A498, 48 h; procedure, shortened: as §2
[29] = test system: PC-3; test: Growth inhibition of human PC3 cells after 48 hrs by sulforhodamine B assay; settings: PC-3, 48 h; procedure, shortened: as §1
[30] = read-out: LC50 (the source's name)

## Cc1ccc(C2=NN(c3ccc(S(C)(=O)=O)cc3)C(=O)CC2)cc1
[1]
  GI50: 2.78 µM
  TGI: > 100 µM
[1]; [30]
  CC50: > 100 µM
[2]
  GI50: 0.36 µM
  LC50 (lethal concentration, 50% net cell kill): > 100 µM
  TGI: 3.33 µM
[3]
  GI50: 0.74 µM
  TGI: > 100 µM
[3]; [30]
  CC50: > 100 µM
[4]
  growth at 10 µM: -1.17%
[5]
  GI50: 0.37 µM
  TGI: > 100 µM
[5]; [30]
  CC50: > 100 µM
[6]
  GI50: 1.25 µM
  TGI: > 100 µM
[6]; [30]
  CC50: > 100 µM
[7]
  GI50: 3.02 µM
  TGI: > 100 µM
[7]; [30]
  CC50: > 100 µM
[8]
  growth at 10 µM: 29.3%
[9]
  growth at 10 µM: 10.2%
[10]
  GI50: 0.63 µM
  LC50 (50% lethal concentration): > 100 µM
  TGI: 6.8 µM
[11]
  growth at 10 µM: 19.9%
[12]
  growth at 10 µM: 36.6%
[13]
  GI50: 2.94 µM
  TGI: > 100 µM
[13]; [30]
  CC50: > 100 µM
[14]
  growth at 10 µM: 13.9%
[15]
  growth at 10 µM: 51.4%
[16]
  growth at 10 µM: 50.7%
[17]
  growth at 10 µM: 39.7%
[18]
  GI50: 0.52 µM
  TGI: 6.07 µM
[18]; [30]
  CC50: > 100 µM
[19]
  growth at 10 µM: 16.2%
[20]
  growth at 10 µM: 4.23%
[21]
  inhibition in vivo at 50 µmol/kg: 46.7%
[22]
  growth at 10 µM: -12%
[23]
  GI50: 0.38 µM
  TGI: > 100 µM
[23]; [30]
  CC50: > 100 µM
[24]
  GI50: 0.74 µM
  LC50: > 100 µM
  TGI: > 100 µM
[25]
  GI50: 0.52 µM
  TGI: > 100 µM
[25]; [30]
  CC50: > 100 µM
[26]
  growth at 10 µM: 12.8%
[27]
  GI50: 0.42 µM
  TGI: 8.3 µM
[27]; [30]
  CC50: > 100 µM
[28]
  GI50: 0.14 µM
  TGI: 1.6 µM
[28]; [30]
  CC50: > 100 µM
[29]
  GI50: 1.43 µM
  LC50: > 100 µM
  TGI: > 100 µM
